Activity calls are given as the source filed them. No cut-off for these calls is given here. *1 amine or outer side, *2 acyl side, *3 side chain or, on linkers, in order; H or OH if unused. Where a SMILES comes first, the peptide text is derived from it. The star is where a group is joined. AMC = Cc1cc(=O)oc2cc(N*)ccc12; Suc = O=C(CCC(=O)[*:2])[*:1]
Assays:
[1] = biological target: T1, NAD-dependent protein deacetylase sirtuin-1 (Homo sapiens) (UniProt Q96EB6); experiment: Activity of human full length SIRT1 enzyme at 50 uM after 1 hr by trypsin developer-based fluorescence assay
T1 sequence (whole entry): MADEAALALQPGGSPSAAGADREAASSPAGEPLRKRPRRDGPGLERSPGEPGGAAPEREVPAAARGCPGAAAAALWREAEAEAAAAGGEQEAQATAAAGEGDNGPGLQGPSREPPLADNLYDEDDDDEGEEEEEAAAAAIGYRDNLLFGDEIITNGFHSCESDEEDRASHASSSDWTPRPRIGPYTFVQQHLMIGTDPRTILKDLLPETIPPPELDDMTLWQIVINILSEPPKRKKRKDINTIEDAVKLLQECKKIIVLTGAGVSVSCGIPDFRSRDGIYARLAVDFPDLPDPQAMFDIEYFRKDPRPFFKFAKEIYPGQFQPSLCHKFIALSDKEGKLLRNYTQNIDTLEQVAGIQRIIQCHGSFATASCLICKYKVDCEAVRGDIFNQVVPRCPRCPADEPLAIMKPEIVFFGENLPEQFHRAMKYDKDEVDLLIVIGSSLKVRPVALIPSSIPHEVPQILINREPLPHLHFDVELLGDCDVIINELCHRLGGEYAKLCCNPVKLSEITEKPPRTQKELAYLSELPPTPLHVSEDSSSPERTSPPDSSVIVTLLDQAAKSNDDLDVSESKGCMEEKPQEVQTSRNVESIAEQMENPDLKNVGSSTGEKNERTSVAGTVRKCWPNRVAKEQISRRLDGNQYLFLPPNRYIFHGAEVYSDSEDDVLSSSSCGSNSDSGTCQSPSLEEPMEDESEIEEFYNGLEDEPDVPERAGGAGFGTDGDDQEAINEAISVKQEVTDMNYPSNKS
How it was run: (§1)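 Acetylated substrates were each treated with commercial full-length His-tagged SIRT1 or truncated SIRT1-GST fusion, with NAD, in Tris-Cl pH 8.0 buffer containing BSA. End point: 1 h at 37 °C, then nicotinamide (2 mM)/trypsin (0.4 mg/mL) developer for 15–30 min at room temperature. Fluorescence read at ex 360/em 460 nm against no-enzyme control wells.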

[2] = biological target: T1, NAD-dependent protein deacetylase sirtuin-1 (Homo sapiens); experiment: Activity of human truncated SIRT1-GST fusion protein at 50 uM after 1 hr by trypsin developer-based fluorescence assay; how it was run: as §1
[3] = biological target: T2, NAD-dependent protein deacetylase sirtuin-7 (Homo sapiens) (UniProt Q9NRC8); experiment: Activity of recombinant human SIRT7 assessed as deacylation of compound at 50 uM after 1 hr by trypsin developer-based fluorescence assay
T2 sequence (whole entry): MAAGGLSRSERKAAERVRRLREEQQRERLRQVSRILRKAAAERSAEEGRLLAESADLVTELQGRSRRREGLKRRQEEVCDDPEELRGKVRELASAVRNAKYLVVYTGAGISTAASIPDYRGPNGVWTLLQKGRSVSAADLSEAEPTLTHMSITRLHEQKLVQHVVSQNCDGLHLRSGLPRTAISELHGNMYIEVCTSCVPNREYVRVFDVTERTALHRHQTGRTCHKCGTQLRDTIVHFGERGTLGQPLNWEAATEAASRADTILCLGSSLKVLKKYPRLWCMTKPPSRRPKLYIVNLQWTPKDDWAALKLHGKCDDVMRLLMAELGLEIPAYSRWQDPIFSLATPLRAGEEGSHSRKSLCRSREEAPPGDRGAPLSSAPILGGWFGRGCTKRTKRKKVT
How it was run: (§2)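 Recombinant sirtuin at 1 μg per 50 μL reaction, with SIRT1-GST fusion as the SIRT1 source. Fluorogenic substrate and NAD incubated in Tris-Cl buffer pH 8.0 with BSA (1 mg/mL) for 1 h at 37 °C. Developer with nicotinamide (2 mM) and trypsin (0.4 mg/mL) added, 15–30 min at room temperature. Fluorescence read at ex 360/em 460 nm and normalized to no-enzyme wells. At least two experiments in duplicate.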

[4] = biological target: T3, NAD-dependent protein deacetylase sirtuin-3, mitochondrial (Homo sapiens) (UniProt Q9NTG7); experiment: Activity of human SIRT3 assessed as deacylation of compound at 50 uM after 1 hr by trypsin developer-based fluorescence assay; how it was run: as §2
T3 sequence (whole entry): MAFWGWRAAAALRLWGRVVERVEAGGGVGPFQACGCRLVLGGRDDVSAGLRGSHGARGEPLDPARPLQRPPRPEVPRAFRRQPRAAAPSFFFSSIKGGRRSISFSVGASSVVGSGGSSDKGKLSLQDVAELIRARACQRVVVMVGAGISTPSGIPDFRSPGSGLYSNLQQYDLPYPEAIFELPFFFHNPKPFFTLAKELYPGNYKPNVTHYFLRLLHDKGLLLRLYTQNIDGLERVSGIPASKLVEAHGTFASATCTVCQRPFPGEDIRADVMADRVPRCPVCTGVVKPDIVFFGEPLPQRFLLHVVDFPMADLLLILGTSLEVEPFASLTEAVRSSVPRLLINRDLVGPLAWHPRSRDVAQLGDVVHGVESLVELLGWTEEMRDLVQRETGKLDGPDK

[5] = biological target: NAD-dependent protein deacylase sirtuin-6 (Homo sapiens) (UniProt Q8N6T7); experiment: Activity of human SIRT6 assessed as deacylation of compound at 50 uM after 1 hr by trypsin developer-based fluorescence assay; how it was run: as §2
[6] = biological target: T4, NAD-dependent protein lipoamidase sirtuin-4, mitochondrial (Homo sapiens) (UniProt Q9Y6E7); experiment: Activity of recombinant human SIRT4 assessed as deacylation of compound at 50 uM after 1 hr by trypsin developer-based fluorescence assay; how it was run: as §2
T4 sequence (whole entry): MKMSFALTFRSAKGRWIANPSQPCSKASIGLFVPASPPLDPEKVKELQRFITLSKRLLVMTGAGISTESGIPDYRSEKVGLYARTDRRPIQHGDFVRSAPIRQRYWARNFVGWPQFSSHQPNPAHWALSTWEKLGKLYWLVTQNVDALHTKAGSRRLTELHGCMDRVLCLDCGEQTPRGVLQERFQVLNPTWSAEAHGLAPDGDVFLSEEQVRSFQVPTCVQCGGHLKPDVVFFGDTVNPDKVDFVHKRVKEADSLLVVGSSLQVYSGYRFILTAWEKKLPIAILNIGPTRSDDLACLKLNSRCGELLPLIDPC

[7] = biological target: NAD-dependent protein deacylase sirtuin-5, mitochondrial (Homo sapiens) (UniProt Q9NXA8); experiment: Activity of human SIRT5 assessed as deacylation of compound at 50 uM after 1 hr by trypsin developer-based fluorescence assay; how it was run: as §2
[8] = biological target: T1, NAD-dependent protein deacetylase sirtuin-1 (Homo sapiens); experiment: Activity of human SIRT1 assessed as deacylation of compound at 50 uM after 1 hr by trypsin developer-based fluorescence assay; how it was run: as §2
[9] = biological target: T5, NAD-dependent protein deacetylase sirtuin-2 (Homo sapiens) (UniProt Q8IXJ6); experiment: Activity of human SIRT2 assessed as deacylation of compound at 50 uM after 1 hr by trypsin developer-based fluorescence assay; how it was run: as §2
T5 sequence (whole entry): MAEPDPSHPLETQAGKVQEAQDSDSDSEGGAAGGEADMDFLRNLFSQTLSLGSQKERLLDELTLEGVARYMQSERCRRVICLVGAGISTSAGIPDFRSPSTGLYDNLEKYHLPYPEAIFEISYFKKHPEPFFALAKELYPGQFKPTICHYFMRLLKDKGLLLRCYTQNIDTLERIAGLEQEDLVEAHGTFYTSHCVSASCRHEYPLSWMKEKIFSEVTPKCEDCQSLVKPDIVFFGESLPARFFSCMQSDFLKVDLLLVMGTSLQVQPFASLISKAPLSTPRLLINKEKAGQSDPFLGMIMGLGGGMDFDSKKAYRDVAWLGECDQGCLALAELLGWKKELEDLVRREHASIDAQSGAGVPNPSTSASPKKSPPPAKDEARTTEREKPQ

[10] = biological target: T3, NAD-dependent protein deacetylase sirtuin-3, mitochondrial (Homo sapiens); experiment: Activity of human SIRT3 assessed as decrotonylation of compound at 50 uM after 1 hr by trypsin developer-based fluorescence assay; how it was run: as §2
[11] = biological target: T1, NAD-dependent protein deacetylase sirtuin-1 (Homo sapiens); experiment: Activity of human SIRT1 assessed as decrotonylation of compound at 50 uM after 1 hr by trypsin developer-based fluorescence assay; how it was run: as §2
[12] = biological target: T5, NAD-dependent protein deacetylase sirtuin-2 (Homo sapiens); experiment: Activity of human SIRT2 assessed as decrotonylation of compound at 50 uM after 1 hr by trypsin developer-based fluorescence assay; how it was run: as §2
[13] = biological target: NAD-dependent protein deacylase sirtuin-5, mitochondrial (Homo sapiens) (UniProt Q9NXA8); experiment: Activity of human SIRT5 assessed as decrotonylation of compound at 50 uM after 1 hr by trypsin developer-based fluorescence assay; how it was run: as §2
[14] = biological target: NAD-dependent protein deacylase sirtuin-6 (Homo sapiens) (UniProt Q8N6T7); experiment: Activity of human SIRT6 assessed as decrotonylation of compound at 50 uM after 1 hr by trypsin developer-based fluorescence assay; how it was run: as §2

Sequence of NAD-dependent protein deacylase sirtuin-5, mitochondrial (Homo sapiens) (Q9NXA8 37-310 limits assumed): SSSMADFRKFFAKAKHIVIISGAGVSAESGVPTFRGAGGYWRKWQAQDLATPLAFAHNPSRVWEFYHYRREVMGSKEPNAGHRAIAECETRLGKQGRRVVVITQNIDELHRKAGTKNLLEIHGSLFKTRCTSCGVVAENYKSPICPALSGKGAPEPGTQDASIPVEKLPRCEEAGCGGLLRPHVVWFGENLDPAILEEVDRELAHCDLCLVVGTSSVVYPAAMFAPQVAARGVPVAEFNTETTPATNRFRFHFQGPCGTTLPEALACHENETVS
Sequence of NAD-dependent protein deacylase sirtuin-6 (Homo sapiens) (Q8N6T7 whole entry): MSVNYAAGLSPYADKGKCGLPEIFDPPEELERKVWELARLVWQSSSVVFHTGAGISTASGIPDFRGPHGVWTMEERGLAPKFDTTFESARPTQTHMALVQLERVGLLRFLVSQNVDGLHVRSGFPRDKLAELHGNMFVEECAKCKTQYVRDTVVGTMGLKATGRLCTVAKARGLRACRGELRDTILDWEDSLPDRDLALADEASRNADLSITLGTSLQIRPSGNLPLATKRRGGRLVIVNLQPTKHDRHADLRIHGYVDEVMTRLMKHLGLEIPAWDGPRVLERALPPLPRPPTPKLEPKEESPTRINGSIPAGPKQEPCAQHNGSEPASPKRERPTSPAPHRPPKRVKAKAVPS

SMILES	Activity [1]	Activity [2]	Activity [3]	Activity [4]	Activity [5]	Activity [6]	Activity [7]	Activity [8]	Activity [9]	Activity [10]	Activity [11]	Activity [12]	Activity [13]	Activity [14]
CC(=O)NCCCC[C@H](NC(=O)CNC(=O)[C@H](CC(C)C)NC(C)=O)C(=O)Nc1ccc2c(C)cc(=O)oc2c1 (Ac-Leu-Gly-Lys(Ac)-{AMC})	inactive	inactive	inactive	Active	inactive	inactive	inactive	Active	Active	–	–	–	–	–
CC(=O)NCCCC[C@H](NC(C)=O)C(=O)Nc1ccc2c(C)cc(=O)oc2c1	inactive	inactive	inactive	Active	inactive	inactive	inactive	Active	Active	–	–	–	–	–
C/C=C/C(=O)NCCCC[C@H](NC(=O)CNC(=O)[C@H](CC(C)C)NC(C)=O)C(=O)Nc1ccc2c(C)cc(=O)oc2c1	–	–	–	–	–	–	–	–	–	inactive	inactive	inactive	inactive	inactive
CC(=O)NCCCC[C@H](NC(=O)[C@H](CCCCNC(C)=O)NC(=O)[C@H](Cc1cnc[nH]1)NC(=O)[C@H](CCCNC(=N)N)NC(C)=O)C(=O)Nc1ccc2c(C)cc(=O)oc2c1 (Ac-RHK(Ac)K(Ac)-{AMC})	inactive	inactive	inactive	Active	inactive	inactive	inactive	Active	Active	–	–	–	–	–
CC(=O)N[C@@H](CC(C)C)C(=O)NCC(=O)N[C@@H](CCCCNC(=O)CCC(=O)O)C(=O)Nc1ccc2c(C)cc(=O)oc2c1 (Ac-Leu-Gly-Lys(Suc)-{AMC})	–	–	inactive	–	inactive	inactive	Active	–	–	–	–	–	–	–

Source: ChEMBL document CHEMBL2163301, “Substrates for efficient fluorometric screening employing the NAD-dependent sirtuin 5 lysine deacylase (KDAC) enzyme” (J Med Chem, 2012)
